Screening data: PubChem BioAssay, several laboratories
ABCB1 block: ABCB1 efflux pump inhibitors, primary screen, cell-based, multiplex, flow cytometry, ABCG2 counter-screen; ATP-dependent translocase ABCB1 (Homo sapiens), P08183; AID 1326, 2008; hit rate 0.067% among 190,000; CCRF-Adr cells, JC-1 efflux; inhibition, % at 6.6 µM; in the data active = inhibition above about 40%;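 also: higher value means more JC-1 retained so stronger ABCB1 efflux block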
PKD1 kinase inh: inhibitors of human PKD1 kinase, biochemical, fluorescence polarization | Serine/threonine-protein kinase D1 (Homo sapiens), Q15139 | PKD1 kinase fluorescence polarization assay | inhibition, % (concentration not given with the values) | hit rate 0.056% among 200,000; in the data active = inhibition above about 50%
MT stabilize HCS: microtubule stabilizers in HeLa cells, primary screen, imaging, high-content imaging; HeLa tubulin immunostaining HCS, 24 h; share of cells brighter than vehicle mean+2SD; hit rate 0.83% among 200,000; % tubulin-high responders, % at 10 µM;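 active = plate Z-score above 3 for both tubulin-high and condensed-nucleus cell shares, with cell loss under 80%, at 10 µM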;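 also: anti alpha tubulin signal scored within the nucleus-defined area of each cell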
b-catenin transl: modulators of beta-catenin nuclear translocation, primary screen, imaging, HeLa cells, immunofluorescence, high-content; nuclear translocation activity, % at 5 µM; hit rate 0.3% among 190,000;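 active = nuclear translocation activity above 50% at 5 µM, with a well cell count of 50 or more; inconclusive = wells under 50 cells across six images, flagged as toxic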;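 also: per-cell ratio of nuclear to cytoplasmic median beta-catenin stain intensity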
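Read-out: Nuclear/cytoplasmic beta-catenin signal ratio, % activation | Assay system: Human HeLa cell line | Times: 24 h compound exposure at 37°C, 5% CO2 | Signal: Fluorescence imaging of beta-catenin antibody stain plus DAPI | Dosing: 5 µM primary, 0.02–20 µM confirmation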
ABCG2 block: ABCG2 efflux pump inhibitors, primary screen, multiplex with ABCB1, IgMXP3 cells, flow cytometry; Broad substrate specificity ATP-binding cassette transporter ABCG2 (Homo sapiens), Q9UNQ0; JC-1 efflux; hit rate 0.1% among 190,000; inhibition, % at 6.6 µM;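 active = inhibition above 80%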
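Test system: IgMXP3 cells (ABCG2) mixed with DDAO far-red-labelled CCRF-Adr cells (ABCB1). Reagent: JC-1 transporter substrate. Compound dosing: single test compound dose, 6.6 µM final. Times: 10 min compound exposure, 25 °C. Detection: flow cytometry of retained JC-1 fluorescence. Read-out basis: efflux inhibition in percent versus controls. Controls: nicardipine and DMSO wells.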
PKD FP artifact: fluorescence polarization interference in PKD1 assay, artefact control for PKD1 inhibitor project, biochemical, 140K library; shares compounds with PKD1 kinase inh; inhibition, % at 10 µM; PKD1 FP assay interference counter-screen; 85 tested, under 10 active; AID 1315, 2008; call rule not given here
Large screens that a line does not name were inactive (follow-up assays come after a bar, where shown). Shown are actives, neighbours in structure and some others; about 1% of the full set was active somewhere.

CCn1ncc(/C=C2/CC3C4CC=C5CC(O)CCC5(C)C4CCC3(C)C2=O)c1C (stereo not given)	none (no result: ABCB1 block, b-catenin transl, ABCG2 block)
O=C1NC(=O)C(CCc2ccncc2)(Cc2cccc(Cl)c2Cl)C(=O)N1c1ccc(Br)cc1 (stereo not given)	MT stabilize HCS 18.9, b-catenin transl 95.2
O=C(Cn1cc(C(=O)c2ccccc2)c2ccccc21)NCc1ccco1	MT stabilize HCS 31.1
CCOC(=O)C1CCN(/C=C2/C(=O)NC(=O)N(Cc3ccco3)C2=O)CC1	MT stabilize HCS 40.7
C=CCN1C(=O)C2(C(C(=O)OCC)=C(N)Oc3ccccc32)c2c1c1ccccc1oc2=O (stereo not given)	none (no result: b-catenin transl)
CCN(CC)c1ccc(CNCCc2ccccc2F)cc1	MT stabilize HCS 21.0
CN1CCN(c2ccccc2N)CC1	none
C#CCOc1cc(C2C3=C(COC3=O)Nc3cc4c(cc32)OCO4)ccc1OC (stereo not given)	MT stabilize HCS 12.5, b-catenin transl 79.9
COC(=O)C(O)(c1ccc(N(C)C)cc1)C(F)(F)F (stereo not given)	none
CN1CCN(c2cccc3c2C(=O)c2ccccc2C3=O)CC1	PKD1 kinase inh 100.6 | PKD FP artifact inactive
C=C1C(=O)O[C@@H]2C[C@@H](C)[C@@H]3C=CC(=O)[C@@]3(C)[C@@H](OC(=O)CC(=O)O[C@H]3[C@@H]4C(=C)C(=O)O[C@@H]4C[C@@H](C)[C@@H]4C=CC(=O)[C@]43C)[C@H]12	b-catenin transl 71.7 (no result: ABCB1 block, PKD1 kinase inh, MT stabilize HCS, ABCG2 block)
COc1cc(CN2CCN(c3cc(C)ccc3C)CC2)ccc1O	none (no result: b-catenin transl)
NC(=O)c1cn(C2OC(CO)C(O)C2O)c2ncnc(N)c12 (stereo not given)	PKD1 kinase inh 94.5, MT stabilize HCS 20.1, b-catenin transl inconclusive | PKD FP artifact inactive
CCOP(=O)(OCC)C(O)c1ccc(OC)cc1 (stereo not given)	none (no result: ABCB1 block, PKD1 kinase inh, MT stabilize HCS, ABCG2 block)
O=C(c1ccc2c(c1)ncn2C1CCCCC1)N1CCC2(CC1)OCCO2	MT stabilize HCS 26.7
COc1ccc(/C=C2/C(=O)NC(=O)N(Cc3ccco3)C2=O)cc1	none
CN1C(=O)C(=Cc2ccc(OCCN(C)c3ccccn3)cc2)C(=O)N(C)C1=O	none
CN(C)c1ccc(C(=O)c2ccc(N(C)C)cc2)cc1	MT stabilize HCS 45.8 (no result: b-catenin transl)
CCc1ccc(N2C(=O)NC(=O)C(CCc3ccncc3)(CCc3ccncc3)C2=O)cc1	none
O=C(c1ccccc1)c1cn(CC(=O)N2CCCc3ccccc32)c2ccccc12	none (no result: b-catenin transl)
CC(Cl)(Cl)/C(=N/P(=S)(N1CCOCC1)N1CCOCC1)N1CCOCC1	none (no result: ABCB1 block, PKD1 kinase inh, MT stabilize HCS, ABCG2 block)
CCn1ccnc1CN1CCCC(C(=O)c2cc(F)ccc2OC)C1 (stereo not given)	none
O=C(c1ccco1)c1cn(Cc2ccc(Cl)cc2)c2ccccc12	MT stabilize HCS 5.6 (no result: b-catenin transl)
NC(N)=N/N=C/c1ccc(N2CCOCC2)cc1	MT stabilize HCS 10.1
COc1ccc(CCNC(C)CCc2ccc(OC)cc2)cc1 (stereo not given)	none (no result: b-catenin transl)
COc1ccc(C2NCc3ccc4c(c3-n3cccc32)OCO4)cc1O (stereo not given)	MT stabilize HCS 28.6 (no result: b-catenin transl)
